Data from ChEMBL document CHEMBL5053496, “Antibacterial sulfonimidamide-based oligopeptides as type I signal peptidase inhibitors: Synthesis and biological evaluation” (Eur J Med Chem, 2021).
Converted amounts (≈) assume the structure as drawn.

Key:
[1] = Hemolytic activity against human RBC assessed as hemolysis measured after 45 mins; assay type: ADME, tissue-based, Erythrocyte; conditions: red blood cells (RBC), read-out: Activity
Outline: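 Human RBCs from heparinized blood, washed three times in Tyrode buffer pH 7.4. Final 100 µM compound, 1% DMSO, 50% RBC; 37 °C, 45 min, shaking 250 rpm. Cells spun off, supernatant hemoglobin read at 540 nm. Percent hemolysis relative to 2% Triton X-100 full lysis and buffer-only negative control.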

[2] = Inhibition of Escherichia coli LepB using dabcyl-VEVGGTATA GFSPRGLE-EDANS and dabcyl-KLTGFTVKPVQAIA GYEILE-EDANS-OH as substrates preincubated for 10 mins followed by substrate addition by FRET assay
Outline: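 FRET assay with recombinant E. coli LepB, final about 50 nM. Enzyme pre-incubated with inhibitor 10 min at 22 °C, then substrate added at 8 µM. Linear fluorescence increase from cleavage followed at 22 °C for 2 h. IC50 from non-linear regression of sigmoidal rate vs. inhibitor concentration curves.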

Escherichia coli [3] = assay: Antibacterial activity against wild type Escherichia coli ATCC 25922 assessed as inhibition of bacterial growth measured after 16 to 20 hrs; assay type: functional; conditions: time 16-20 hrs
Outline: (§1)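 Read visually as complete growth inhibition by the unaided eye, with medium-only wells as control.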

Escherichia coli [4] = assay: Antibacterial activity against Escherichia coli harboring tolC efflux defective mutant assessed as inhibition of bacterial growth measured after 16 to 20 hrs; assay type: functional; conditions: time 16-20 hrs
Outline: (§2)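 MIC read visually as the lowest concentration giving complete growth inhibition to the unaided eye, with medium-only wells as the control.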

Escherichia coli [5] = assay: Antibacterial activity against Escherichia coli D22 mutant assessed as inhibition of bacterial growth measured after 16 to 20 hrs; assay type: functional; conditions: time 16-20 hrs; outline: as §2
Pseudomonas aeruginosa [6] = assay: Antibacterial activity against wild type Pseudomonas aeruginosa PAO1 assessed as inhibition of bacterial growth measured after 16 to 20 hrs; assay type: functional; conditions: time 16-20 hrs; outline: as §1
Pseudomonas aeruginosa [7] = assay: Antibacterial activity against efflux pump deficient Pseudomonas aeruginosa PAO750 assessed as inhibition of bacterial growth measured after 16 to 20 hrs; assay type: functional; conditions: time 16-20 hrs; outline: as §1
Acinetobacter baumannii = assay: Antibacterial activity against Acinetobacter baumanii ATCC 19606 assessed as inhibition of bacterial growth measured after 16 to 20 hrs; assay type: functional; conditions: ATCC 19606 = CIP 70.34 = JCM 6841, time 16-20 hrs; outline: as §1
Staphylococcus aureus = assay: Antibacterial activity against staphylococcus aureus ATCC 29213 assessed as inhibition of bacterial growth measured after 16 to 20 hrs; assay type: functional; conditions: time 16-20 hrs; outline: as §1
HepG2 = assay: Cytotoxicity against human HepG2 cells assessed as reduction in cell viability measured after 72 hrs by fluorometric assay; assay type: cell-based; conditions: HepG2, 72 h
Outline: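 HepG2 cells grown with L-glutamine 2 mM, passaged twice weekly, used up to 20 passages. Seeded at 1000 cells/well in 384-well plates, exposed 72 h. Fluorescence read-out; survival index (%) = test-well fluorescence as percent of control cultures, blanks subtracted. Assay accepted if control signal-to-noise >10, CV <30%, bortezomib positive control SI <5%.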

Klebsiella pneumoniae = assay: Antibacterial activity against wild type Klebsiella pneumoniae ATCC 13883 assessed as inhibition of bacterial growth measured after 16 to 20 hrs

Compound	hemolysis at 0.75 h [1] [%]	IC50 [2] [nM]	MIC (Escherichia coli [3]) [µg/mL]	MIC (Escherichia coli [4]) [µg/mL]	MIC (Escherichia coli [5]) [µg/mL]	MIC (Pseudomonas aeruginosa [6]) [µg/mL]	MIC (Pseudomonas aeruginosa [7]) [µg/mL]	MIC (Acinetobacter baumannii) [µg/mL]	MIC (Staphylococcus aureus) [µg/mL]	IC50 (HepG2) [nM]	MIC (Klebsiella pneumoniae) [µg/mL]
CCCCCCc1ccc(-c2ccc(S(=O)(=NCCN)N3CCC[C@H]3C(=O)N[C@H](C(=O)N[C@@H](C)C(=O)NC(CC(N)=O)C(=O)N[C@@H](C)B3O[C@@H]4C[C@H]5C[C@H](C5(C)C)[C@]4(C)O3)[C@@H](C)O)cc2)cc1 (stereo not given in full)	5.32	133	64 (≈ 67.4 µM)	16 (≈ 16.9 µM)	8 (≈ 8.43 µM)	> 64	> 64	64 (≈ 67.4 µM)	< 1	5200	> 64
CCCCCCCCCCCCS(=O)(=O)N1CCC[C@H]1C(=O)N[C@H](C(=O)N[C@@H](C)C(=O)NC(CC(N)=O)C(=O)N[C@@H](C)B1O[C@@H]2C[C@H]3C[C@H](C3(C)C)[C@]2(C)O1)[C@@H](C)O (mixture of isomers)	0.1	56	> 64	8	16	> 64	32	> 64	< 1	1200	> 64
CCCCCCc1ccc(-c2ccc([S@@](=N)(=O)N3CCC[C@H]3C(=O)N[C@H](C(=O)N[C@@H](C)C(=O)NC(CC(N)=O)C(=O)N[C@@H](C)B3O[C@@H]4C[C@H]5C[C@H](C5(C)C)[C@]4(C)O3)[C@@H](C)O)cc2)cc1 (mixture of isomers)	0.35	1110	> 64	4	32	> 64	> 64	> 64	4	2990	> 64
CCCCCCc1ccc(-c2ccc([S@](=N)(=O)N3CCC[C@H]3C(=O)N[C@H](C(=O)N[C@@H](C)C(=O)NC(CC(N)=O)C(=O)N[C@@H](C)B3O[C@@H]4C[C@H]5C[C@H](C5(C)C)[C@]4(C)O3)[C@@H](C)O)cc2)cc1 (mixture of isomers)	2.15	1070	> 64	4	8	> 64	> 64	> 64	4	2950	> 64
CCCCCCc1ccc(-c2ccc(S(=O)(=O)N3CCC[C@H]3C(=O)N[C@H](C(=O)N[C@@H](C)C(=O)NC(CC(N)=O)C(=O)N[C@@H](C)B3O[C@@H]4C[C@H]5C[C@H](C5(C)C)[C@]4(C)O3)[C@@H](C)O)cc2)cc1 (mixture of isomers)	14.5	71	> 64	> 64	> 64	> 64	> 64	> 64	> 64	580	> 64
